Assay results collected from several papers.
Lines come from different studies, so protocols differ.
Target: Interleukin-1 receptor-associated kinase 4 (IRAK4, Homo sapiens, UniProt Q9NWZ3)
Residues used in one study (Q9NWZ3 1-460): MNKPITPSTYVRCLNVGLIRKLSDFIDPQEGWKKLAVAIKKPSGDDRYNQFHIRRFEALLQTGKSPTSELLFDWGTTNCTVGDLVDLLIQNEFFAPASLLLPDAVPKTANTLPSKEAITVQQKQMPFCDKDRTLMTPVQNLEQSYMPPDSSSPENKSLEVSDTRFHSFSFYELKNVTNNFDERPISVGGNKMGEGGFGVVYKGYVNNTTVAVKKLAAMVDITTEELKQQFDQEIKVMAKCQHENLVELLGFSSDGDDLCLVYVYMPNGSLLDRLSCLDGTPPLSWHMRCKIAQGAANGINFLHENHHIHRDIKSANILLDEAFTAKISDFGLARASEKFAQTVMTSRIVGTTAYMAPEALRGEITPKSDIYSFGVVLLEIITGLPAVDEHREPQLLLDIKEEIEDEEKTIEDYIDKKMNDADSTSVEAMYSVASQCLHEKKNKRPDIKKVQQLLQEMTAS

| SMILES | read-out | technique | concentration | remaining binding [%] |
| --- | --- | --- | --- | --- |
| O=C(c1ccc(Nc2ncc(Cl)c(-c3ccc(Cl)s3)n2)cc1)N1CCC(N2CCCC2)CC1 | binding | competition with immobilised ligand | 1 µM | 60 |
| COc1ccnn2ncc(-c3ccnc(N(C)C)n3)c12 | binding |  | 1 µM | 80 |
| COc1cnc(Nc2cccc(S(N)(=O)=O)c2)nc1N1CCN(c2ccccc2)CC1 | binding | competition with immobilised ligand | 1 µM | 65 |
| CN(c1nccc(-c2cnn3ncccc23)n1)C1CC1 | binding |  | 1 µM | 100 |
| O=C(O)[C@H]1[C@H](Cn2nnc3ccccc3c2=O)CC[C@@H]1C(=O)c1ccc(OCCC2CCOCC2)cc1 | cell-free assay | competition with immobilised ligand | 1 µM | 76 |
| COc1ncc2cc3ccccc3nc2c1C#N | cell-free assay | competition with immobilised ligand | 5 µM | 97 |
| O=C1NC(c2ccccn2)Sc2ccccc21 (centres unmarked) | cell-free assay | competition with immobilised ligand | 1 µM | 100 |
| CCN1CCN(Cc2ccc(C(=O)Nc3ccc(C)c(Oc4ccc5c(c4)CC(=O)N5)c3)cc2C(F)(F)F)CC1 | binding | competition with immobilised ligand | 1 µM | 84 |
| CCS(=O)(=O)c1cc2cc(C[C@](O)(CC(C)(C)c3ccc(F)cc3C(N)=O)C(F)(F)F)[nH]c2cn1 | cell-free assay | competition with immobilised ligand | 1 µM | 100 |
| c1cncc(-c2cccc(Nc3nccc(NC4CCCCC4)n3)c2)c1 | binding | competition with immobilised ligand | 10 µM | 34 |
| O=C(c1ccc(Nc2nccc(-c3cc4ccccc4s3)n2)cc1)N1CCC(N2CCCC2)CC1 | binding | competition with immobilised ligand | 1 µM | 100 |
| CN(C)c1nccc(-c2cnn3ncccc23)n1 | binding |  | 1 µM | 73 |
| CCOC(=O)c1cc2cc(-c3cc(C(=O)NCc4ccc(C(=O)O)cc4)nn3C)ccc2[nH]1 | cell-free assay | competition with immobilised ligand | 0.1 µM | 91 |
| C[C@@H]1CCN(c2nccc(-c3cnn4ncccc34)n2)C1 | binding |  | 1 µM | 100 |
| C[C@H](c1ccnc(Nc2nc3ccc(-c4cc(N(C)C)ncn4)cc3[nH]2)c1)N1CCN(C(=O)CC(F)(F)F)CC1 | cell-free assay | competition with immobilised ligand | 0.1 µM | 100 |
| O=C(Nc1c[nH]nc1C(=O)NC1CCNCC1)c1cc(F)cc(F)c1 | binding | competition with immobilised ligand | 1 µM | 100 |
| CC1CCCN1c1nccc(-c2cnn3ncccc23)n1 (centres unmarked) | binding |  | 1 µM | 84 |
| Cn1cc(Cl)c2c(Oc3c(F)cc(Nc4cc(Cl)nc(N)n4)cc3F)ccnc21 | cell-free assay | competition with immobilised ligand | 0.1 µM | 90 |
| N[C@@H]1CCN(c2nccc(-c3cnn4ncccc34)n2)C1 | binding |  | 1 µM | 99 |
| O=C(NCCCN1CCOCC1)c1ccc(Nc2nccc(-c3cc4ccccc4s3)n2)cc1 | binding | competition with immobilised ligand | 1 µM | 75 |
